Assay results of several laboratories.
Each line is one published result; the experiments were not run side by side.
TYK2 JH2: Non-receptor tyrosine-protein kinase TYK2, JH2 (TYK2, Homo sapiens, UniProt P29597)
TYK2 JH1: Non-receptor tyrosine-protein kinase TYK2, JH1 (TYK2, Homo sapiens, UniProt P29597)
TYK2: Non-receptor tyrosine-protein kinase TYK2 (TYK2, Homo sapiens, UniProt P29597)

CCCOc1ccc([C@H]2[C@H](C(=O)O)[C@@H](c3ccc4c(c3)OCO4)CN2CC(=O)Nc2c(CC)cccc2CC)cc1
remaining binding (TYK2 JH2; cell-free assay, competition with immobilised ligand; 1 µM): 80%

O=C(c1ccc(Nc2nccc(-c3cc4ccccc4s3)n2)cc1)N1CCC(N2CCCC2)CC1
remaining binding (TYK2 JH1; binding, competition with immobilised ligand; 1 µM): 13%

CN(C)c1ncc(F)c(-c2cnn3ncccc23)n1
remaining binding (TYK2; binding; 1 µM): 70%

COc1ccc2c(c1)O[C@H](c1ccc(OC)c(OC)c1)C[C@@H]2NC(=O)C1(c2ccc3c(c2)OC(F)(F)O3)CC1
remaining binding (TYK2 JH2; cell-free assay, competition with immobilised ligand; 1 µM): 100%

Cc1cnn2ncc(-c3ccnc(N(C)C)n3)c2c1
remaining binding (TYK2 JH1; cell-free assay, competition with immobilised ligand; 1 µM): 64%

COc1cnc(Nc2cccc(S(N)(=O)=O)c2)nc1N1CCN(c2ccccc2)C(=O)C1
remaining binding (TYK2 JH1; binding, competition with immobilised ligand; 1 µM): 39%

Cc1nc(C2CCN(C(=O)c3ccc(OC(F)(F)F)cc3N)CC2)c2ncc(N3CCN(C)CC3)cc2n1
remaining binding (TYK2 JH2; cell-free assay, competition with immobilised ligand; 1 µM): 88%

O=C(c1ccc(Nc2ncc(Cl)c(-c3cc4ccccc4s3)n2)cc1)N1CCC(N2CCCC2)CC1
remaining binding (TYK2 JH1; binding, competition with immobilised ligand; 1 µM): 7.1%

CNC(=O)[C@@H]1CC[C@@H](n2c(-c3ccc4cnccc4c3)nc3ccc(C(=O)NCc4cccc(C(N)=O)c4)cc32)C1
remaining binding (TYK2 JH1; binding, competition with immobilised ligand; 1 µM): 99%

CN1CCN(c2ccc(Nc3nccc(-c4ccccc4)n3)cc2C(F)(F)F)CC1
remaining binding (TYK2; binding; 10 µM): 0%

CN(C)c1nccc(-c2cnn3ncccc23)n1
remaining binding (TYK2; binding; 1 µM): 100%

O=C(c1ccc(Nc2ncc(Cl)c(-c3ccc(Cl)s3)n2)cc1)N1CCC(N2CCCC2)CC1
remaining binding (TYK2 JH2; binding, competition with immobilised ligand; 1 µM): 0.2%

Nc1ncc2c(n1)-c1c([nH]c3ccc(C#CC4CC4)cc13)CCCC2
remaining binding (TYK2 JH2; binding, competition with immobilised ligand; 1 µM): 73%

CN(C)c1ncnc(-c2ccc3nc(Nc4cc(CN5CCN(C(=O)CC(F)(F)F)CC5)ccn4)[nH]c3c2)c1Cl
remaining binding (TYK2 JH2; cell-free assay, competition with immobilised ligand; 1 µM): 77%

Cc1cnc(Nc2ccc(C(=O)N3CCC(N4CCCC4)CC3)cc2)nc1-c1cc2ccccc2s1
remaining binding (TYK2 JH1; binding, competition with immobilised ligand; 1 µM): 6.7%

COc1cccc(CNC(=O)c2nc3scc(COCc4ccc(C(=O)O)cc4)c3c(=O)[nH]2)c1
remaining binding (TYK2 JH2; cell-free assay, competition with immobilised ligand; 1 µM): 79.8%

O=C(Nc1c[nH]nc1C(=O)NC1CCNCC1)c1cc(F)cc(F)c1
remaining binding (TYK2 JH2; binding, competition with immobilised ligand; 1 µM): 100%

C[C@@H]1CCN(c2nccc(-c3cnn4ncccc34)n2)C1
remaining binding (TYK2; binding; 1 µM): 66%

c1cncc(-c2cccc(Nc3nccc(NC4CCCCC4)n3)c2)c1
remaining binding (TYK2 JH2; binding, competition with immobilised ligand; 10 µM): 3.8%

COc1cnc(Nc2cccc(S(N)(=O)=O)c2)nc1N1CCN(c2ccccc2)CC1
remaining binding (TYK2 JH2; binding, competition with immobilised ligand; 1 µM): 85%

O=C(NCCCN1CCOCC1)c1ccc(Nc2nccc(-c3cc4ccccc4s3)n2)cc1
remaining binding (TYK2 JH1; binding, competition with immobilised ligand; 1 µM): 11%

O=C(N[C@H]1CCCCC/C=C\C2C[C@@]2(C(=O)O)NC(=O)[C@@H]2C[C@@H](Oc3ccncc3)CN2C1=O)OC1CCCC1 (stereo partly drawn)
remaining binding (TYK2 JH1; binding, competition with immobilised ligand; 1 µM): 98%

COc1ccnn2ncc(-c3ccnc(N(C)C)n3)c12
remaining binding (TYK2 JH1; cell-free assay, competition with immobilised ligand; 1 µM): 81%

COc1cc(-c2cn(C3CCc4c(F)cccc4N(CC(F)(F)F)C3=O)nn2)ccc1-n1cnc(C)c1 (stereo not drawn)
remaining binding (TYK2 JH2; cell-free assay, competition with immobilised ligand; 1 µM): 100%

CC1CCCN1c1nccc(-c2cnn3ncccc23)n1 (stereo not drawn)
remaining binding (TYK2 JH1; cell-free assay, competition with immobilised ligand; 1 µM): 100%

O=C(NCCCN1CCOCC1)c1ccc(Nc2ncc(Cl)c(-c3ccc(Cl)s3)n2)cc1
remaining binding (TYK2 JH2; binding, competition with immobilised ligand; 1 µM): 5.3%

N[C@@H]1CCN(c2nccc(-c3cnn4ncccc34)n2)C1
remaining binding (TYK2 JH1; cell-free assay, competition with immobilised ligand; 1 µM): 100%

C[C@@H]1CN(c2ccc3ncc(-c4ccc5[nH]nc(C6CC6)c5c4)n3n2)C[C@H](C)O1
remaining binding (TYK2; binding, competition with immobilised ligand; 50 nM): 88%

CCc1ccccc1C(=O)Nc1n[nH]c2c(C)c(F)c(C3C(C#N)=C(C)N(C)C(C)=C3C#N)cc12
remaining binding (TYK2 JH1; cell-free assay, competition with immobilised ligand; 1 µM): 100%

COc1ncc2cc3ccccc3nc2c1C#N
remaining binding (TYK2 JH1; cell-free assay, competition with immobilised ligand; 5 µM): 69%

O=C(NCC1CCOCC1)c1n[nH]cc1NC(=O)c1c(F)cccc1F
remaining binding (TYK2 JH1; binding, competition with immobilised ligand; 1 µM): 91%

N#Cc1ccccc1CSc1nnc2c(n1)[nH]c1ccccc12
remaining binding (TYK2 JH1; binding, competition with immobilised ligand; 10 µM): 96%

CCN1CCN(Cc2ccc(C(=O)Nc3ccc(C)c(Oc4ccc5c(c4)CC(=O)N5)c3)cc2C(F)(F)F)CC1
remaining binding (TYK2 JH2; binding, competition with immobilised ligand; 1 µM): 100%
